Source: PubChem BioAssay
SENP7 block = blocks the human protease SENP7. Q9BQF6. AID 434973. 1.5% of 330,000 active. inhibition, % at 5 µM. recombinant SENP7, Z-RLRGG-aminoluciferin luminescence, 40 min;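 active = inhibition above about 50% at the single test dose, limit read from the data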;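 note: plate controls were DMSO with enzyme for no effect and no enzyme buffer wells for full effect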
Target sequence (Q9BQF6 706-1050 limits assumed): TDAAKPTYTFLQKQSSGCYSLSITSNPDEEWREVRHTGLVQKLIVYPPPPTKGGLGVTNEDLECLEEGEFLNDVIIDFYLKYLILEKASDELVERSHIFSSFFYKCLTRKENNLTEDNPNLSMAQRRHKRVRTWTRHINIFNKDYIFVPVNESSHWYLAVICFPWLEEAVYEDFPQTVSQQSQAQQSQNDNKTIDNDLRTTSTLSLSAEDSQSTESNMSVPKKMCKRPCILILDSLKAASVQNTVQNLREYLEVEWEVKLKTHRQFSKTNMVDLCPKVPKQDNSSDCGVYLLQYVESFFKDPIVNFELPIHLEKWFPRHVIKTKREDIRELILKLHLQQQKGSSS
SENP8 block-1 = blocks the human protease SENP8; Q96LD8; purified SENP8, Z-RLRGG-aminoluciferin cleavage, luminescence; inhibition, % at 10 µM; 1.2% of 330,000 active; in the data active = inhibition above about 50%
SENP6 inh = blocks the human protease SENP6; Recombinant SENP6 catalytic domain, aminoluciferin luminescence; inhibition, % at 10 µM; 1.8% of 330,000 active;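 active = inhibition above about 50% at the single tested dose, limit read from the data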;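 note: plate controls were DMSO wells with enzyme for no effect and DMSO wells lacking enzyme for full effect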
SENP1 FRET inh = SENP1 (human) catalytic domain inhibition; Q9P0U3; recombinant SENP1 catalytic domain, CyPet-SUMO1-YPet FRET cleavage; inhibition, % at 10 µM; 0.21% of 360,000 active; AID 624204;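 active = inhibition at least 30% at 10 µM, raw YFP signal under a set limit, fluorescence ratio 0.5 to 1.5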;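 note: 0% = enzyme with DMSO and 100% = no enzyme wells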
Target sequence (Q9P0U3 419-644 limits assumed): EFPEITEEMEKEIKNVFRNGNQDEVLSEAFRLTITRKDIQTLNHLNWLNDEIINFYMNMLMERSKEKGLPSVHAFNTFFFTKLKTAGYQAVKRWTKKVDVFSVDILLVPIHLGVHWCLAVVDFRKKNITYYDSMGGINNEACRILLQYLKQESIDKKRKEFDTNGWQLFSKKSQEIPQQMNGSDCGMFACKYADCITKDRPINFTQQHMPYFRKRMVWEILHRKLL
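material = recombinant human SENP1 catalytic domain, His6-tagged | quantity = 20 pM enzyme | reagent = 25 nM SUMO1 FRET substrate | compound dosing = 10 µM single point, 0.5% DMSO | timing = 50 min enzyme reaction, room temperature, light-protected | detection = FRET, CFP and YFP emission | control set = no-enzyme low, enzyme-DMSO high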
SENP8 block-2 = inhibitors of human SENP8 protease; Q96LD8; recombinant SENP8, Nedd8 substrate fluorescence; inhibition, % at 20 µM; 0.64% of 360,000 active; AID 602440; in the data active = inhibition mostly above about 40%, no sharp cut-off; inactive = mostly below about 27%
SENP8 conf = confirmation of human SENP8 protease inhibitors. Recombinant SENP8, Z-RLRGG-aminoluciferin luminescence, 60 min. 40% of 6,200 active. shares compounds with SENP7 block. inhibition, % at 12.5 µM;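 active = mean inhibition across replicates above about 50%, limit read from the data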
SENP6 confirm = human SENP6 inhibition, confirmed; shares compounds with SENP7 block; recombinant SENP6, Z-RLRGG-aminoluciferin luminescence; inhibition, % at 12.5 µM; 58% of 6,200 active; AID 488915
SENP7 confirm = human SENP7 inhibition, confirmed | inhibition, % at 12.5 µM | 69% of 6,200 active | recombinant SENP7, Z-RLRGG-aminoluciferin luminescence, 40 min | shares compounds with SENP7 block
Casp3 SENP sel = inhibits human caspase-3 in SENP selectivity test | shares compounds with SENP7 block | inhibition, % at 12.5 µM | 60% of 6,200 active | AID 488918 | purified caspase-3, Z-DEVD-aminoluciferin luminescence, 60 min;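 active = mean inhibition above about 50%, limit read from the data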;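 note: plate controls were enzyme with DMSO for no effect and wells without caspase-3 for full effect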
SENP luc ctr = interferes with luciferase luminescence in SENP counter-screen; inhibition, % at 12.5 µM; shares compounds with SENP7 block; AID 488919; Pre-incubated SENP8/Z-RLRGG-aminoluciferin, luciferase luminescence interference; 39% of 6,200 active;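 active = mean inhibition above about 50% when retested at one dose, limit read from the data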;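 note: plate controls were DMSO wells with completed reaction for no effect and substrate without enzyme for full effect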
Starred values were filed as active, the others as inactive; i = inactive; · = not tested or not shown. In the library only some 2.5% were active in any assay of this set; here they are far more common.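 Rule for the calls, unless noted: active = mean inhibition above about 50% in the one-dose retest (limit read from the data); inactive = the rest.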

SMILES	SENP7 block	SENP8 block-1	SENP6 inh	SENP1 FRET inh	SENP8 block-2	SENP8 conf	SENP6 confirm	SENP7 confirm	Casp3 SENP sel	SENP luc ctr
N/C(=N\OCc1ccc([N+](=O)[O-])cc1)c1ccccn1	96*	90*	95*	·	·	94*	94*	100*	95*	71*
Cc1cc(C(=O)CSc2nc(N)cc(=O)[nH]2)ccc1F	1	90*	7	-1	20	2	4	3	-4	1
COc1cc(C=NNc2ccccc2)ccc1OC(=O)c1ccccc1	·	·	·	4	4	·	·	·	·	·
Cc1ccc(C)c(S(=O)(=O)N2CCCOC2CNC(=O)C(=O)NCc2ccc3c(c2)OCO3)c1 (centres undefined)	7	-3	-5	0	-4	·	·	·	·	·
COc1cccc(C(=O)Oc2ccc3ccc(O)cc3c2)c1	38	38	69*	·	·	46	64*	80*	17	13
O=C1CN2CCC1C/C2=C\c1ccnc2c(Cl)cccc12 (centres undefined)	-2	6	13	3	-22	·	·	·	·	·
CCC(=O)Nc1cc2nn(-c3ccc(C)cc3)nc2cc1C	51*	4	-14	2	-404	11	7	11	8	-2
O=C(c1ccc2c3n(nc2c1)-c1ccccc1CO3)N1CCCCC1	95*	91*	97*	0	-8	97*	98*	101*	97*	96*
O=C(Cc1ccccc1)Nc1cccc([N+](=O)[O-])c1	2	5	-1	1	13	·	·	·	·	·
CC(=O)c1cccc(NC(=O)c2cc(C(C)C)on2)c1	-2	-4	17	3	20	·	·	·	·	·
O=C(Nc1cccc(F)c1)/C(=C/c1ccco1)NC(=O)c1ccco1	1	-1	-8	-16	-19	·	·	·	·	·
Cc1ccccc1C(=O)N/N=C/c1ccc([N+](=O)[O-])s1	17	24	44	-9	38	·	·	·	·	·
CN1CCc2c(sc(NC(=O)C3CCCN3S(=O)(=O)c3ccc(Cl)s3)c2C(N)=O)C1 (centres undefined)	-3	10	5	-19	-173	·	·	·	·	·
CC(C)OC(=O)CC(=O)c1sc2nc3c(cc2c1N)CN(C)CC3	-8	1	54*	·	·	4	4	-7	1	-6
CCNC(=O)C1(C)CCCN(C(=O)c2ccc3c(c2)C(C)(C)CCC3(C)C)C1 (centres undefined)	·	·	·	0	10	·	·	·	·	·
N#C/C(=C\c1ccc(O)c(Br)c1)C(=O)N1CCCCC1	13	-1	7	-150	-22	·	·	·	·	·
Cc1ccnc(NC(=O)c2ccc3c(c2)S(=O)(=O)c2ccccc2C3=O)c1	92*	84*	87*	2	39	11	6	97*	64*	13
O=C(Nc1ccccc1F)c1ccc([N+](=O)[O-])s1	1	-1	6	1	31	·	·	·	·	·
Cc1ccc(C(=O)CC2SC(N)=NC2=O)cc1 (centres undefined)	77*	3	2	-2	-23	-7	-2	3	1	-7
COc1ccccc1C(=O)Nc1nnc(SCC(=O)NCc2ccco2)s1	28	15	19	2	-85	·	·	·	·	·
COc1cccc(CNC(=O)CCC2CCCN(C(=O)c3cc4ccccc4o3)C2)c1 (centres undefined)	52*	54*	21	2	7	0	62*	89*	76*	59*
COc1ccccc1NC(=O)C(=O)c1cn(CC(=O)N2CCOCC2)c2ccccc12	56*	47	52*	3	13	9	40	17	10	2
COCC1CCN(Cc2nc(-c3cccs3)no2)C1 (centres undefined)	2	-5	-9	-1	6	·	·	·	·	·
Cc1ccc(C(=O)CC(=O)c2ccccc2)cc1	66*	70*	75*	0	20	-4	66*	91*	50*	44
O=C(Oc1ccc2ccccc2c1Cl)N1CCCC1	57*	38	73*	-1	16	48	52*	84*	53*	59*
SMILES	SENP7 block	SENP8 block-1	SENP6 inh	SENP1 FRET inh	SENP8 block-2	SENP8 conf	SENP6 confirm	SENP7 confirm	Casp3 SENP sel	SENP luc ctr
c1ccc2nc(-c3ccc(-n4ccnc4)cc3)ccc2c1	72*	61*	1	1	-32	10	81*	43	-1	-1
COc1ccc(CC(=O)Nc2ccc(-c3cn4ccccc4n3)cc2)cc1	-13	-14	-3	4	i	·	·	·	·	·
CCCOc1ccc(C(=O)Nc2cccnc2)cc1	69*	37	70*	0	0	54*	52*	86*	83*	69*
Cc1nn(-c2ccccc2)c(C)c1/C=N/Nc1nc2ccccc2[nH]1	75*	74*	39	-7	-294	84*	84*	94*	74*	83*
COc1cc2sc3cc(NCC[C@@H]4CCCN4C)ccc3c(=O)c2cc1OC	53*	50*	57*	-26	i	9	9	13	30	37
O=C(O)c1ccc(/C=N/Nc2cccc(C(F)(F)F)c2)cc1	-25	-3	6	-16	-54	·	·	·	·	·
CCOc1ccc(-c2cn(-c3ccccc3OC)c(=S)[nH]2)cc1	5	3	8	-12	-3	·	·	·	·	·
COc1cc(C)c(COc2ncnc3ccccc23)cc1OC	-3	-1	-10	1	21	·	·	·	·	·
CC(C)(C)c1ccc(/C=C2\SC(=O)N(CCNC(=O)c3cccc(S(=O)(=O)N4CCOCC4)c3)C2=O)cc1	90*	82*	91*	3	0	39	59*	74*	55*	3
CCC(CC)C(=O)N(C)c1c(C)nc2c(OCCC3CCCCC3)cccn12	·	·	·	0	15	·	·	·	·	·
O=C1NC(c2cc(Cl)cc([N+](=O)[O-])c2O)Nc2ccccc21 (centres undefined)	17	69*	87*	-19	18	9	25	15	27	33
CCN(C(=O)COC(=O)/C=C/c1cccc([N+](=O)[O-])c1)c1ccccc1	-9	7	7	0	8	·	·	·	·	·
